Measurements: ChEMBL document CHEMBL5143562, “α-Synuclein Aggregation Inhibitory Prunolides and a Dibrominated β-Carboline Sulfamate from the Ascidian Synoicum prunum” (J Nat Prod, 2022)
The source made the active and inactive calls. The calls are words filed in the database; no cut-off is given here.

Experiments:
[1] = target: Alpha-synuclein (Homo sapiens) (UniProt P37840); experiment: Inhibition of alpha-Synuclein (unknown origin) aggregation assessed as times difference in midpoint of aggregation at compound to protein molar ratio of 5:1 incubated for 36 hrs under shaking condition and measured every 6 hrs by Thioflavin T based fluorescence assay relative to control
Procedure, shortened: (§1)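 Wells held 80 µM α-syn, 50 µM ThT (from 5 mM stock in glycine-NaOH pH 8.0), 80–400 µM compound, saline Tris buffer and a teflon ball. Shaken at 100 rpm, 37 °C, 36 h. Fluorescence (ex 460/em 500 nm) read every 6 h, triplicates. Protein-only wells set 100% aggregation. Percent inhibition taken at end; t50 is the shift in h of the aggregation midpoint.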

[2] = target: Alpha-synuclein (Homo sapiens) (UniProt P37840); experiment: Inhibition of alpha-Synuclein (unknown origin) aggregation assessed as time difference in midpoint of aggregation at compound to protein molar ratio of 1:1 incubated for 36 hrs under shaking condition and measured every 6 hrs by Thioflavin T based fluorescence assay relative to control; procedure, shortened: as §1
[3] = test system: Staphylococcus aureus; experiment: Antibacterial activity against methicillin-sensitive Staphylococcus aureus ATCC 25923 assessed as inhibition of bacterial growth measured after 18 hrs by resazurin based fluorescent plate reader; type: functional, organism-based; conditions: ATCC 25923, 18 h
Procedure, shortened: (§2)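 Broth microdilution in lysogeny broth; overnight culture (16-18 h, 37.5 °C) adjusted to 5 × 10^5 CFU/mL inoculum. DMSO stocks serially diluted 1:2 (ten-fold series); fusidic acid positive and 5% DMSO negative controls. Plates shaken at 100 rpm, 18 h at 37.5 °C, then 704 µM resazurin added (stock), further 1 h; fluorescence ex 544/em 590 nm.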

[4] = target: Alpha-synuclein (Homo sapiens) (UniProt P37840); experiment: Inhibition of alpha-Synuclein (unknown origin) aggregation at compound to protein molar ratio of 1:1 incubated for 36 hrs under shaking condition and measured every 6 hrs by Thioflavin T based fluorescence assay relative to control; conditions: concentration not given here; procedure, shortened: as §1
[5] = target: Alpha-synuclein (Homo sapiens) (UniProt P37840); experiment: Binding affinity to alpha-Synuclein (unknown origin) at compound to protein molar ratio of 5:1 incubated for 3 hrs by mass spectroscopy analysis
Procedure, shortened: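 α-Syn (10 µM) in 10 mM ammonium acetate. Compound (100 µM, in methanol) added at 5:1 ligand:protein and kept 3 h at rt. Positive-mode HRESIMS, calibrated with sodium trifluoroacetate. Spectra inspected for extra peaks of protein–ligand complexes; scored yes/no.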

[6] = target: Alpha-synuclein (Homo sapiens) (UniProt P37840); experiment: Inhibition of alpha-Synuclein (unknown origin) aggregation at compound to protein molar ratio of 5:1 incubated for 36 hrs under shaking condition and measured every 6 hrs by Thioflavin T based fluorescence assay relative to control; conditions: concentration not given here; procedure, shortened: as §1
[7] = test system: Staphylococcus aureus; experiment: Antibacterial activity against methicillin-resistant Staphylococcus aureus ATCC 43300 assessed as inhibition of bacterial growth measured after 18 hrs by resazurin based fluorescent plate reader; type: functional, organism-based; conditions: ATCC 43300, 18 h; procedure, shortened: as §2
[8] = Selectivity index, ratio of IC50 for cytotoxicity against human HEK293 cells to IC50 for antiplasmodial activity against Plasmodium falciparum 3D7; type: toxicity, cell-based; conditions: read-out: Ratio IC50
[9] = test system: Plasmodium falciparum; experiment: Antiplasmodial activity against Plasmodium falciparum 3D7 assessed as inhibition of parasite growth incubated for 72 hrs by DAPI staining based confocal microscopic analysis; type: functional, organism-based; conditions: 3D7, 72 h
Procedure, shortened: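 P. falciparum 3D7 in imaging plates, 2% parasitemia, 0.3% hematocrit, 16-point dilution series 0.4 nM–40 µM (N=2), 72 h at 37 °C under 5% O2/5% CO2/90% N2. DAPI stain, confocal imaging. Percent inhibition normalised to in-plate 5 µM puromycin (positive) and 0.4% DMSO (negative) controls. IC50 from sigmoidal nonlinear regression.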

[10] = test system: HEK293; experiment: Cytotoxicity against human HEK293 cells measured after 72 hrs by resazurin assay; type: toxicity, cell-based; conditions: hek293, 72 h
Procedure, shortened: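 HEK293 cells, 2000 per well, exposed to compound for 72 h at 37 °C. Medium then swapped for 44 µM resazurin for 6 h and fluorescence read. Viability referenced to 40 µM puromycin (positive) and 0.4% DMSO (negative). IC50 by curve fitting.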

[11] = Toxicity in mouse primary midbrain culture assessed as change in tyrosine hydroxylase positive dopamine neuron at 0.5 uM; type: tissue-based
Procedure, shortened: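 Primary embryonic mouse midbrain cultures given sonicated mouse α-syn PFFs (2.5 µg/mL final) on DIV8. Compound, 0.1% DMSO vehicle or 50 ng/mL GDNF added ~15 min later. Fixed DIV15, immunostained for TH and pSer129-α-syn, DAPI nuclei. Nine fields per well imaged at 10×. TH+ neurons with/without pSyn aggregates counted. ≥3 independent cultures, ≥3 wells each. Randomized-block ANOVA with Benjamini-Krieger-Yekutieli correction, mean ± SD.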

[12] = target: Alpha-synuclein (Mus musculus) (UniProt O55042); experiment: Inhibition of PFF-induced alpha-Synuclein aggregation in mouse primary midbrain culture assessed as decrease in tyrosine hydroxylase positive dopamine neuron with p-Syn aggregation at 0.5 uM incubated for 7 days by immunostaining analysis; conditions: time 7.0 day

O=C1C=C(c2ccc(O)cc2)[C@]2(O1)O[C@@]1(OC(=O)C=C1c1ccc(O)cc1)C(c1ccc(O)cc1)=C2c1ccc(O)cc1
TIME [1]: 2.3 h
TIME [2]: 0 h
IC50 [3]: > 10 µM
inhibition [4]: 22.1%
Activity [5]: Active
inhibition [6]: 51.5%
IC50 [7]: > 10 µM

O=C1C=C(c2ccc(O)cc2)[C@]2(O1)O[C@]1(OC(=O)C=C1c1ccc(O)cc1)C(c1ccc(O)c(Br)c1)=C2c1ccc(O)cc1
TIME [1]: 4 h
TIME [2]: 2 h
IC50 [3]: 10.8 µM
inhibition [4]: 24.9%
Activity [5]: Active
inhibition [6]: 92.9%
IC50 [7]: 16.1 µM

O=C(O)c1cc2c([nH]c3ccc(Br)cc32)c(C(=O)c2cn(S(=O)(=O)O)c3ccc(Br)cc23)n1
selectivity ratio [8]: 2.66
IC50 [9]: 15.1 µM
Activity [10]: Toxic

O=C1C=C(c2ccc(O)cc2)[C@]2(O1)O[C@]1(OC(=O)C=C1c1ccc(O)c(Br)c1)C(c1ccc(O)cc1)=C2c1ccc(O)cc1
TIME [1]: 4 h
TIME [2]: 1 h
IC50 [3]: > 10 µM
inhibition [4]: 39%
Activity [5]: Active
inhibition [6]: 97.6%
IC50 [7]: > 10 µM

O=C1C=C(c2cc(Br)c(O)c(Br)c2)[C@]2(O1)O[C@]1(OC(=O)C=C1c1cc(Br)c(O)c(Br)c1)C(c1cc(Br)c(O)c(Br)c1)=C2c1cc(Br)c(O)c(Br)c1
TIME [1]: 13.7 h
TIME [2]: 10 h
IC50 [3]: > 10 µM
inhibition [4]: 13.3%
Activity [5]: Active
inhibition [6]: 89%
IC50 [7]: > 10 µM
Activity [10]: Toxic
Activity [11]: Non-Toxic

O=C1C=C(c2cc(Br)c(O)c(Br)c2)[C@]2(O1)O[C@]1(OC(=O)C=C1c1cc(Br)c(O)c(Br)c1)C(c1ccc(O)c(Br)c1)=C2c1ccc(O)c(Br)c1
inhibition [12]: Active
TIME [1]: 10 h
TIME [2]: 9.4 h
IC50 [3]: > 10 µM
inhibition [4]: 34.3%
Activity [5]: Active
inhibition [6]: 99.9%
IC50 [7]: > 10 µM
Activity [10]: Toxic
Activity [11]: Non-Toxic

O=C1C=C(c2ccc(O)c(Br)c2)[C@]2(O1)O[C@]1(OC(=O)C=C1c1ccc(O)c(Br)c1)C(c1ccc(O)c(Br)c1)=C2c1ccc(O)c(Br)c1
Activity [5]: Active

O=C(O[C@@H]1Cc2c(O)cc(O)cc2O[C@@H]1c1cc(O)c(O)c(O)c1)c1cc(O)c(O)c(O)c1
TIME [1]: 11.1 h
TIME [2]: 9.4 h
Activity [5]: Active
inhibition [6]: 98.9%

O=C1C=C(c2ccc(O)cc2)[C@]2(O1)O[C@]1(OC(=O)C=C1c1ccc(O)cc1)C(c1ccc(O)cc1)=C2c1ccc(O)cc1
TIME [1]: 14.5 h
selectivity ratio [8]: 7.6
TIME [2]: 6.2 h
IC50 [3]: > 10 µM
IC50 [9]: 5.1 µM
inhibition [4]: 60%
Activity [5]: Active
inhibition [6]: 75.2%
IC50 [7]: > 10 µM
Activity [10]: Toxic
Activity [11]: Non-Toxic

O=C1C=C(c2cc(Br)c(O)c(Br)c2)[C@]2(O1)O[C@]1(OC(=O)C=C1c1ccc(O)cc1)C(c1ccc(O)c(Br)c1)=C2c1ccc(O)cc1
IC50 [3]: > 10 µM
Activity [5]: Active
IC50 [7]: > 10 µM

O=C1C=C(c2cc(Br)c(O)c(Br)c2)[C@]2(O1)O[C@]1(OC(=O)C=C1c1cc(Br)c(O)c(Br)c1)C(c1ccc(O)c(Br)c1)=C2c1ccc(O)cc1
IC50 [3]: 12.2 µM
Activity [5]: Active
IC50 [7]: 11.6 µM
